Reference: ChEMBL document CHEMBL3259584, “Antiproliferative novel isoxazoles: modeling, virtual screening, synthesis, and bioactivity evaluation” (Eur J Med Chem, 2014)

What was measured:
MCF7 = assay: Antiproliferative activity against human MCF7 cells after 5 days by coulter counter analysis; assay type: functional, cell-based; conditions: MCF7, 120 h
Outline: (§1)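 Mouse brain endothelial cells (MBEC), HeLa and MCF-7 were maintained in DMEM with 10 mM Hepes and 10% FBS. Cells were seeded at 10,000 cells per cm2. After 16 h the medium was replaced with fresh medium containing 5-fold serial dilutions of compound. On day 5 cells were trypsinized and counted electronically. IC50 was taken as the concentration halving cell number relative to untreated control counts.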

[1] = Antiproliferative activity against human HMEC1 cells after 5 days by coulter counter analysis; assay type: cell-based; conditions: HMEC-1, 120 h
Outline: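 HMEC-1 human microvascular endothelial cells were grown in EGM-2 MV endothelial medium and plated at 10,000 cells per cm2. After 16 h they received fresh medium with 5-fold dilutions of compound. On day 5 cells were trypsinized and counted with a Coulter counter. IC50 was the concentration reducing cell count by 50% relative to control cultures.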

[2] = Antiproliferative activity against MBEC after 5 days by coulter counter analysis; design: species or system Mus musculus; outline: as §1
HeLa = assay: Antiproliferative activity against human HeLa cells after 5 days by coulter counter analysis; assay type: functional, cell-based; conditions: 120 h; outline: as §1

| SMILES | IC50 (MCF7) | IC50 [1] | IC50 [2] | IC50 (HeLa) |
| --- | --- | --- | --- | --- |
| COc1ccc(-c2cc(-c3ccc(OC)cc3)on2)cc1 | > 100 µM | > 100 µM | > 100 µM | > 100 µM |
| COc1ccc(-c2noc(-c3ccc(OC)cc3)c2C)cc1 | > 100 µM | > 100 µM | > 100 µM | > 100 µM |
| CCc1c(-c2ccc(OC)cc2)noc1-c1ccc(OC)cc1 | > 100 µM | > 100 µM | > 100 µM | > 100 µM |
| COc1ccc(-c2cc(-c3ccc([N+](=O)[O-])cc3)on2)cc1 | > 100 µM | > 100 µM | > 100 µM | > 100 µM |
| Oc1ccc(-c2cc(-c3ccc(O)cc3)on2)cc1 | 5.2 µM | 6.3 µM | 2.5 µM | 6 µM |
| Cc1c(-c2ccc(O)cc2)noc1-c1ccc(O)cc1 | 48 µM | 47 µM | 19 µM | 15 µM |
| CCc1c(-c2ccc(O)cc2)noc1-c1ccc(O)cc1 | 9.8 µM | 9.7 µM | 13 µM | 16 µM |
| O=[N+]([O-])c1ccc(-c2cc(-c3ccc(O)cc3)no2)cc1 | 53 µM | 27 µM | 42 µM | 57 µM |
| COc1ccc(-c2noc3c2CCc2cc(OC)ccc2-3)cc1 | > 100 µM | > 100 µM | > 100 µM | > 100 µM |
| COc1ccc(-c2noc3c2CCc2cc(OC)c(OC)cc2-3)cc1 | > 100 µM | > 100 µM | > 100 µM | > 100 µM |
| COc1ccc2c(c1)CCc1c(-c3ccc(OC)c(OC)c3)noc1-2 | > 100 µM | > 100 µM | > 100 µM | > 100 µM |
| COc1ccc(-c2noc3c2CCc2cc(OC)c(OC)cc2-3)cc1OC | 0.36 µM | 0.56 µM | 1.1 µM | 0.59 µM |
| Oc1ccc(-c2noc3c2CCc2cc(O)c(O)cc2-3)cc1 | 2.1 µM | 7.4 µM | 6.8 µM | 10 µM |
| Oc1ccc(-c2noc3c2CCc2cc(O)c(O)cc2-3)cc1O | 2.1 µM | 4.2 µM | 10 µM | 9.1 µM |
| COc1ccc2c(c1)CCc1c(-c3ccc(SC(F)(F)F)cc3)noc1-2 | > 100 µM | > 100 µM | > 100 µM | > 100 µM |
| Oc1ccc2c(c1)CCc1c(-c3ccc(SC(F)(F)F)cc3)noc1-2 | 81 µM | 65 µM | 67 µM | 55 µM |
| COc1ccc2c(c1)CCc1c(-c3ccc(F)cc3)noc1-2 | > 100 µM | > 100 µM | > 100 µM | 34 µM |
| Oc1ccc(-c2noc3c2CCc2cc(O)ccc2-3)cc1 | 3.1 µM | 6.7 µM | 4.6 µM | 3.3 µM |
| Oc1ccc2c(c1)CCc1c(-c3ccc(O)c(O)c3)noc1-2 | 0.72 µM | 0.42 µM | 0.96 µM | 0.97 µM |
| Oc1ccc2c(c1)CCc1c(-c3ccc(F)cc3)noc1-2 | > 100 µM | 46 µM | 38 µM | > 100 µM |
